Calls of active or inactive are those of the source. The calls are words filed in the database; no cut-off is given here.
Tests used:
A549/CDDP [1] = assay: Antiproliferative activity against human A549/CDDP cells after 72 hrs by MTT assay; assay type: functional, cell-based
Procedure, shortened: (§1)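 Cells (A549, A549/DDP, SPC-A-1, LTEP-G-2, non-tumor bronchial epithelial HBE) were exposed in triplicate to vehicle or compound for 72 h. MTT (5 mg/mL in PBS) was then added for 4 h, formazan was dissolved in DMSO, and absorbance was read at 570 nm. IC50 values were derived from viability.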

A549 [2] = assay: Antiproliferative activity against human A549 cells after 72 hrs by MTT assay; assay type: functional, cell-based; settings: A549, 72 h; procedure, shortened: as §1
[3] = Antiproliferative activity against human LTEP-G2 cells after 72 hrs by MTT assay; assay type: functional, cell-based; procedure, shortened: as §1
[4] = Antiproliferative activity against human SPC-A1 cells after 72 hrs by MTT assay; assay type: functional, cell-based; settings: SPCA1, 72 h; procedure, shortened: as §1
[5] = Cytotoxicity against NHBE cells after 72 hrs by MTT assay; assay type: cell-based; settings: Homo sapiens; procedure, shortened: as §1
Thioredoxin reductase [6] = target: T1, Thioredoxin reductase (Homo sapiens, UniProt Q16881+Q9NNW7+Q86VQ6); assay: Inhibition of thioredoxin reductase (unknown origin) after 2 hrs by DTNB dye based microplate spectrophotometry; assay type: protein assay
Procedure, shortened: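 NADPH-reduced TrxR (0.16 µM) was preincubated in triplicate with vehicle DMSO (0.1%, v/v) or varying compound concentrations for 2 h. It was then reacted with 2 mM DTNB and 200 µM NADPH for 3 min, and absorbance was read at 412 nm. IC50 was derived.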

Thioredoxin reductase [7] = target: T1, Thioredoxin reductase; assay: Inhibition of thioredoxin reductase in human A549/CDDP cells by DTNB dye based microplate spectrophotometry; assay type: cell-based
Procedure, shortened: (§2)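 A549 or A549/DDP cells were treated with varying compound concentrations for 24 h, then harvested, homogenized and centrifuged. Protein (50 µg) was reacted in triplicate with NADPH and DTNB in TE buffer at 37 °C for 1 h, and TNB was read at 412 nm. Activity was taken from a purified-TrxR standard curve, and IC50 was derived.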

Thioredoxin reductase [8] = target: T1, Thioredoxin reductase; assay: Inhibition of thioredoxin reductase in human A549 cells by DTNB dye based microplate spectrophotometry; assay type: cell-based; procedure, shortened: as §2
A549 [9] = assay: Induction of apoptosis in human A549 cells at 2.1 to 4.2 uM after 24 hrs by annexin V-FITC/propidium iodide staining-based flow cytometry; assay type: functional, cell-based
Procedure, shortened: (§3)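 Cells were seeded at 1 × 10^5/well and treated 24 h with DMSO (1%) or compound. They were then washed in PBS, stained with FITC-Annexin V and propidium iodide, and apoptotic fractions were quantified by flow cytometry.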

A549/CDDP [10] = assay: Induction of apoptosis in human A549/CDDP cells at 0.6 to 1.2 uM after 24 hrs by annexin V-FITC/propidium iodide staining-based flow cytometry; assay type: functional, cell-based; procedure, shortened: as §3
[11] = target: ATP-dependent translocase ABCB1 (Homo sapiens, UniProt P08183); assay: Inhibition of P-gp ATPase activity in human A549/CDDP cells at 200 uM by luminescence assay (reference value: 706683 +/- 23554 RLU); assay type: cell-based
ATP-dependent translocase ABCB1, sequence (P08183 whole entry): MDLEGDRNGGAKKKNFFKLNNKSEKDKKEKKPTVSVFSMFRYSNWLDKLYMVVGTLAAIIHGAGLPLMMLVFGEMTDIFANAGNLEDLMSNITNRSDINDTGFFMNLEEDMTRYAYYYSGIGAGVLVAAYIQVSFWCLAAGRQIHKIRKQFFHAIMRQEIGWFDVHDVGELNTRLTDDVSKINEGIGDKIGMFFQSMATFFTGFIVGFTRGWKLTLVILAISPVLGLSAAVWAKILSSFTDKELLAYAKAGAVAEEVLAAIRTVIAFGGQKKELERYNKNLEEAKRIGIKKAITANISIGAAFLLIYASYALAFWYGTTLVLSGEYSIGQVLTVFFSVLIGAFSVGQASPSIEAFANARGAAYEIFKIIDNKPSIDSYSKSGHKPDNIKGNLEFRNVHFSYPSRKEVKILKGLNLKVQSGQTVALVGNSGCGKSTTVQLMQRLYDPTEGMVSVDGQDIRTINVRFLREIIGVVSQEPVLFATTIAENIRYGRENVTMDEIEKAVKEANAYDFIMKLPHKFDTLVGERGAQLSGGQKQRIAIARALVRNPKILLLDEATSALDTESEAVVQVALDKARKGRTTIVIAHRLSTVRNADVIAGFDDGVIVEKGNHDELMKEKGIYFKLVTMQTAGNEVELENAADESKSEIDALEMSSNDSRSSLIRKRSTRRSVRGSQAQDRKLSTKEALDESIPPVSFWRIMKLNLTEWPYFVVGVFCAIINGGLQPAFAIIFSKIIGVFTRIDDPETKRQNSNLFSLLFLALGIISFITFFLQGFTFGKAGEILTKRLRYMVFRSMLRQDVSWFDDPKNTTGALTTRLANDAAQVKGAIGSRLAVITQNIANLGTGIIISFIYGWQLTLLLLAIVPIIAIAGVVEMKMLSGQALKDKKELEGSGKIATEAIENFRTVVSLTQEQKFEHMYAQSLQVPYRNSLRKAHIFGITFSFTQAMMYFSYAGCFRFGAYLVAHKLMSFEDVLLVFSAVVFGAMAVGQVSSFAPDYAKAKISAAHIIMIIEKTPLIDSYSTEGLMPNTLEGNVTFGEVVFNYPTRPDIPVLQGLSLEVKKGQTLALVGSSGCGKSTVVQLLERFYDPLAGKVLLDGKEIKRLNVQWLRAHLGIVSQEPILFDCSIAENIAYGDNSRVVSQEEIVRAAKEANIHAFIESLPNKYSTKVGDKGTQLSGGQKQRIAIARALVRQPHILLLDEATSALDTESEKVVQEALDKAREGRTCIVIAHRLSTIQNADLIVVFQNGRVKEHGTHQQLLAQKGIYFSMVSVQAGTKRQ

| Compound | IC50 (A549/CDDP [1]) [µM] | IC50 (A549 [2]) [µM] | further results |
| --- | --- | --- | --- |
| Cc1nc(C)c(/C=C/C(=O)/C=C/c2ccccc2)nc1C | 11.9 | 12.3 |  |
| COc1cccc(/C=C/C(=O)/C=C/c2nc(C)c(C)nc2C)c1O | 2.19 | 2.85 | IC50 [3]: 5.01 µM; IC50 [4]: 5.71 µM; IC50 [5]: 17.6 µM; IC50 (Thioredoxin reductase [6]): 5.3 µM; IC50 (Thioredoxin reductase [7]): 4.64 µM; IC50 (Thioredoxin reductase [8]): 4.73 µM |
| Cc1nc(C)c(/C=C/C(=O)/C=C/c2ccc3c(c2)OCO3)nc1C | 5.2 | 4.5 |  |
| Cc1nc(C)c(/C=C/C(=O)/C=C/c2ccc([N+](=O)[O-])cc2)nc1C | 7.9 | 9.6 |  |
| Cc1nc(C)c(C)nc1C [LIGUSTRAZINE] | > 200 | > 200 | Activity (A549 [9]): Active; IC50 (Thioredoxin reductase [6]): > 200 µM; IC50 (Thioredoxin reductase [7]): > 200 µM; Activity (A549/CDDP [10]): Active; IC50 (Thioredoxin reductase [8]): > 200 µM |
| Cc1nc(C)c(/C=C/C(=O)/C=C/c2ccccc2[N+](=O)[O-])nc1C | 6.39 | 17.3 |  |
| COc1ccccc1/C=C/C(=O)/C=C/c1nc(C)c(C)nc1C | 4.74 | 3.2 |  |
| Cc1nc(C)c(/C=C/C(=O)/C=C/c2ccccc2O)nc1C | 3.9 | 4.78 |  |
| Cc1ccc(/C=C/C(=O)/C=C/c2nc(C)c(C)nc2C)cc1 | 3.99 | 4.3 |  |
| COc1ccc(CCN(C)CCCC(C#N)(c2ccc(OC)c(OC)c2)C(C)C)cc1OC (stereo not given) [VERAPAMIL] |  |  | Activity [11]: 641490 RLU |
| Cc1nc(C)c(/C=C/C(=O)/C=C/c2cccc([N+](=O)[O-])c2)nc1C | 6.69 | 6.7 |  |
| Cc1nc(C)c(/C=C/C(=O)/C=C/c2ccc(C(F)(F)F)cc2)nc1C | 6.9 | 11.7 |  |
| SODIUM ORTHOVANAD |  |  | Activity [11]: 790447 RLU |

The next lines start with results.

| IC50 (A549/CDDP [1]) [µM] | IC50 (A549 [2]) [µM] | Compound | further results |
| --- | --- | --- | --- |
| 4.79 | 4.01 | Cc1nc(C)c(/C=C/C(=O)/C=C/c2ccc(O)cc2)nc1C |  |
| 1 | 1.6 | COc1cc(/C=C/C(=O)/C=C/c2nc(C)c(C)nc2C)cc(OC)c1OC | IC50 [3]: 2.34 µM; IC50 [4]: 5.35 µM; IC50 [5]: 14.3 µM; IC50 (Thioredoxin reductase [6]): 3.06 µM; IC50 (Thioredoxin reductase [7]): 1.98 µM; IC50 (Thioredoxin reductase [8]): 2.36 µM |
| 3.61 | 3.5 | COc1ccc(/C=C/C(=O)/C=C/c2nc(C)c(C)nc2C)cc1 |  |
| 3.44 | 3.3 | COc1cccc(/C=C/C(=O)/C=C/c2nc(C)c(C)nc2C)c1 |  |
| 2.85 | 3.07 | COc1ccc(/C=C/C(=O)/C=C/c2nc(C)c(C)nc2C)c(OC)c1 | IC50 [3]: 5.91 µM; IC50 [4]: 6.32 µM; IC50 [5]: 20.8 µM; IC50 (Thioredoxin reductase [6]): 7.63 µM; IC50 (Thioredoxin reductase [7]): 4.26 µM; IC50 (Thioredoxin reductase [8]): 4.12 µM |
| 7.49 | 15.8 | Cc1nc(C)c(/C=C/C(=O)/C=C/c2ccc(Cl)cc2)nc1C |  |
| 3.7 | 4.3 | Cc1nc(C)c(/C=C/C(=O)/C=C/c2cccc(O)c2)nc1C |  |
| 2.44 | 3.79 | COc1ccc(/C=C/C(=O)/C=C/c2nc(C)c(C)nc2C)cc1OC | IC50 [3]: 4.36 µM; IC50 [4]: 5.42 µM; IC50 [5]: 16.2 µM; IC50 (Thioredoxin reductase [6]): 7.09 µM; IC50 (Thioredoxin reductase [7]): 4.22 µM; IC50 (Thioredoxin reductase [8]): 4.17 µM |
| 11.8 | 7.1 | Cc1nc(C)c(/C=C/C(=O)/C=C/c2ccc3ccccc3c2)nc1C |  |
| 7.44 | 5.9 | Cc1nc(C)c(/C=C/C(=O)/C=C/c2ccc(F)cc2)nc1C |  |
| 32.4 | 38.1 | COc1cc(/C=C/C(=O)CC(=O)/C=C/c2ccc(O)c(OC)c2)ccc1O [CURCUMIN] | Activity (A549 [9]): Active; IC50 (Thioredoxin reductase [6]): 41.42 µM; IC50 (Thioredoxin reductase [7]): 39.42 µM; Activity (A549/CDDP [10]): Active; IC50 (Thioredoxin reductase [8]): 40.56 µM |
